From ChEMBL document CHEMBL4513216, “Probing the Open Global Health Chemical Diversity Library for Multistage-Active Starting Points for Next-Generation Antimalarials” (ACS Infect Dis, 2020) come the findings set out here.

This data set in a line: Toxicity liver stage against HepG2, at 10uM. The format is cell-based. Also on record: test concentration 10 uM, cell line HepG2-A16-CD81EGFP. As to conditions: human, HepG2-A16-CD81EGFP cells; read-out: INHIBITION
An outline of the steps: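 Uninfected HepG2-A16-CD81EGFP cells, 3 × 10^3 per well, 1536-well, plated on prespotted compound at 10 μM final, parasite-free screening media added to match infected plates; puromycin 10 μM positive, DMSO 0.5% negative; run in parallel with 48 h PbLuc assay at 37 °C, 5% CO2; viability by CellTiter-Glo luminescence, normalized to controls.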
Regarding `FC(F)(F)c1ccccc1CN1CCOC[C@H](Oc2cccnc2)C1`, the cytotoxicity at 10 µM was determined as 4.3%. Turning to `O=C(NC[C@H]1OC[C@@H](NC2CCCCC2)[C@@H]1O)c1cccs1`, the cytotoxicity at 10 µM was -2.36%.

As for `COc1cccc(CN2CCCCCC2c2cccc(F)c2)c1O` (stereo not given), the cytotoxicity at 10 µM was 5.02%. On to `COc1ccc2c(c1)C(=O)CC1(CCN(Cc3ccc(F)cc3)CC1)O2`, for which the cytotoxicity at 10 µM was found to be 16.6%. Consider `CCOC(=O)C1CCN(C(=O)c2cnn(-c3ccccc3F)c2N)CC1`, for which the cytotoxicity at 10 µM is 4.47%. For the compound `Cn1cc(C2CC(=O)NC23CCN(Cc2nccs2)CC3)cn1` (stereo not given), the cytotoxicity at 10 µM stood at 1.06%.

With `CNC(=O)[C@H]1C[C@@H]2CN(C(=O)c3occc3C)C[C@@H]2N1S(C)(=O)=O`, the cytotoxicity at 10 µM was -2.95%. With `COc1ncccc1C(=O)Nc1nc2c(s1)CN(S(=O)(=O)C1CC1)CC2` the figure was -9.04%; with `COc1ccccc1S(=O)(=O)N1CCC(Oc2cccnn2)CC1`, -7.33%; with `CCC(=O)N1CCC2(CC1)COc1ccccc1S(=O)(=O)N(C)C2`, -6.71%. As for `Cc1noc(C2CCC3(CCN(C(=O)C4=CCCCC4)CC3)O2)n1` (stereo not given), the cytotoxicity at 10 µM was -7.36%. For `COCCN1CCN(C(=O)C2CC=CC2)Cc2cccnc21` the value was -11.1%. `c1cnc(N2C[C@H]3CCN(c4cccnc4)C[C@H]3C2)nc1`: the cytotoxicity at 10 µM was -14.7%. In the case of `CCn1cc(NS(=O)(=O)c2ccc(Br)s2)c(C(=O)NCC(C)C)n1`, the cytotoxicity at 10 µM came out at 6.86%. As to `O=C(c1ccc2c(c1)CCCC2)N1CCn2ncnc2C1`, the cytotoxicity at 10 µM is -4.9%. With `Cc1nccn1[C@@H]1CC[C@@H](N(C)S(=O)(=O)c2ccccc2F)[C@H]1O` the figure was 1.17%; with `Cc1c[nH]c(C2CCCN2C(=O)CCc2c(C)n[nH]c2C)n1` (stereo not given), -1.4%; with `CCN(CC)C(=O)CN1CCCC1c1nc(C)c2c(n1)N(C)C(=O)CC2` (stereo not given), 3.1%.

For `NC(=O)c1cc(CC2CCCN(Cc3cnccn3)CC2)ncn1` (stereo not given), the cytotoxicity at 10 µM is -3.97%. For `CN1CCOC(c2cncc(CCC(N)=O)n2)C1` (stereo not given), the cytotoxicity at 10 µM is -2.86%. In the case of `O=C(Cc1cccc(O)c1)N1CCCC(O)(CN2CCCC2)CC1` (stereo not given), the cytotoxicity at 10 µM is -4.68%. For `Cc1cc(O)nc(C2CCCN(CCO)C2)n1` (stereo not given), the cytotoxicity at 10 µM is -14.6%. As for `Cc1ccccc1-c1cncc(C2CCN(CC(=O)N(C)C)CC2)n1`, the cytotoxicity at 10 µM is -12.5%. As to `Cn1ccc(C(=O)N2CCCC(Cc3cccc4cccnc34)C2)n1` (stereo not given), the cytotoxicity at 10 µM is -8.44%. As to `CC(C)(C)C(=O)Nc1cnn(-c2ccccc2S(C)(=O)=O)c1`, the cytotoxicity at 10 µM came to 3.65%. For `Cc1ccc2oc(N3CCN(CC(=O)NC(C)C)CC3)nc2c1`, the cytotoxicity at 10 µM was -10.9%. Turning to `CN1CCC(Nc2ccc(F)cc2OCC(F)(F)F)C1=O` (stereo not given), the cytotoxicity at 10 µM was -0.898%. With `O=C(Cc1cccs1)NCC(=O)Nc1cn[nH]c1` the figure was 5.68%; with `NC(=O)CC1CCN(C(=O)NCc2cccc(-n3cccn3)c2)CC1`, -2.45%. On to `CC(c1ncc(C(C)(C)C)o1)N1CCN(Cc2ccc(Cl)s2)CC1` (stereo not given), for which the cytotoxicity at 10 µM was -1.21%.

As to `Cn1cc(C(=O)N2CCCN(c3cccnn3)CC2)c2ccccc21`, the cytotoxicity at 10 µM amounted to 4%.

For the compound `CNC(=O)Cn1cc(Nc2cccc(F)c2C#N)cn1`, the cytotoxicity at 10 µM came to 6.64%. With `CC(Cn1cccn1)C(=O)N1CCCN(Cc2cscn2)CC1` (stereo not given) the figure was -13.2%; with `O=C(NCCNC(=O)C1Cc2cc(F)ccc2O1)C1CCCCC1` (stereo not given), 4.07%; with `CC(C)N(C)CCNC(=O)N1CCN(Cc2ccon2)CC1`, -1.58%.

Turning to `Cc1nnc(CN2CCC(c3nc4cc(Cl)ccc4o3)CC2)n1C`, the cytotoxicity at 10 µM is -3.49%.

Regarding `CCc1cnc(CN(C)C2CCN(CC3CCC3)C2)o1` (stereo not given), the cytotoxicity at 10 µM is -5.99%. Regarding `Cc1cc(NC(=O)CN2CCCC2c2noc(C3CC3)n2)on1` (stereo not given), the cytotoxicity at 10 µM came out at 3.46%. As to `Cn1ccc(CNC(=O)N2CCC(C3(C)OCCO3)CC2)c1`, the cytotoxicity at 10 µM was 3.15%. In the case of `CCN1CCN(S(=O)(=O)c2c[nH]c(C(C)C)n2)c2ccccc21`, the cytotoxicity at 10 µM turned out to be 4.65%. `N#Cc1cccnc1NCc1cccnc1N1CCC(C(N)=O)CC1`: the cytotoxicity at 10 µM is -0.179%. As for `O=C(CCc1nccs1)N1CCCC(N2CCNC2=O)C1` (stereo not given), the cytotoxicity at 10 µM was -18.3%. For `CCN(Cc1cccnc1)CC1CCCO1` (stereo not given) the value was -10.7%.

As to `CCOCC(=O)N1C[C@H]2CCC[C@@]2(COC)C1`, the cytotoxicity at 10 µM was found to be 0.419%. With `CC(=O)N(C)Cc1ncn2c1CN(C(=O)C1CCCO1)CCC2` (stereo not given), the cytotoxicity at 10 µM was -101%.

Regarding `Cn1cccc1C(=O)NCc1cn2c(n1)CN(c1ncccn1)CC2`, the cytotoxicity at 10 µM is -109%. `O=C(c1ccnnc1)N1CCc2onc(Cn3cccn3)c2C1`: the cytotoxicity at 10 µM was 0.529%. For `Cc1ccc(CN2CCCn3c(nc(Cn4ccnc4)cc3=O)C2)s1` the value was 4.24%. Take `COCCN1CC(=O)c2sc(NCc3ccccc3)nc2C1`: the cytotoxicity at 10 µM was -6.77%. Take `O=C(c1onc2ccccc12)N1CCC2(CCCNC2)C1` (stereo not given): the cytotoxicity at 10 µM is -1.05%. With `c1ccc(-c2cc(CN3C[C@H]4CC[C@H]3C4)on2)cc1`, the cytotoxicity at 10 µM is -5.33%.

Turning to `Cc1nc(N2CCCC2C(=O)NCc2ccsc2)nc2ccccc12` (stereo not given), the cytotoxicity at 10 µM came to 6.03%.

As for `CN1C(=O)CC(C(=O)O)C12CCN(c1ccc3cccc(Cl)c3n1)CC2` (stereo not given), the cytotoxicity at 10 µM was determined as 2.1%. Turning to `COCCN(C)CCN1CC2(CCN(C3CCSC3)CC2)OC1=O` (stereo not given), the cytotoxicity at 10 µM is -2.28%. For `Cc1ccc2nc(CN3CCN(C4CCCC4)C(=O)C3)cc(O)c2c1` the value was -0.803%; for `CC1(C)CNC(=O)c2nc(C3CCCN(S(C)(=O)=O)C3)[nH]c2C1` (stereo not given), 0.611%. With `O=C(c1ccc2ncsc2c1)N1CCC(C(=O)O)(n2cccn2)CC1` the figure was 6.01%; with `O=c1cc(N2CCOCC2)cnn1CCc1ccc(F)cc1`, 8.01%. Consider `Nc1cnc(-c2cccc3c2CCNC3)cn1`, for which the cytotoxicity at 10 µM is -12%. Turning to `N#Cc1cccc(NC2CC(=O)N(Cc3cccc(F)c3)C2)n1` (stereo not given), the cytotoxicity at 10 µM is -94.2%.

`CN(C)c1ncc(CN2CCCC(Nc3ccc4c(c3)OCCO4)C2)s1` (stereo not given): the cytotoxicity at 10 µM was 8.12%. For `CN(C)C(=O)c1cn2cc(-c3ccccc3Cl)n(CC3CC3)c(=O)c2n1`, the cytotoxicity at 10 µM is -1.43%. For `CCc1ncc(CNCc2cccnc2N(C)C)cn1` the value was -2.62%; for `COc1ccc2c(c1)CCN(Cc1cscn1)CC2`, 0.0869%; for `COc1cccc2c1OCC(C(=O)N1CCN(S(=O)(=O)N(C)C)CC1)C2` (stereo not given), 3.47%. Regarding `Cc1nc2c(c(NCCNC(=O)C(C)C)n1)Cc1ccccc1OC2`, the cytotoxicity at 10 µM was found to be 4.74%. On to `COc1cc(Oc2ccc(C(N)=O)cn2)ccc1CN1CCCC1`, for which the cytotoxicity at 10 µM was -0.398%.

Regarding `COc1ccccc1OCc1cc(C(=O)N2C[C@H](O)[C@@H](N(C)C)C2)n[nH]1`, the cytotoxicity at 10 µM came to 3.2%. Consider `O=C(O)[C@]12CCCN(Cc3ccncc3)[C@@H]1CCN(c1cnccn1)C2`, for which the cytotoxicity at 10 µM worked out at 20.4%. Consider `Cc1nnc(NCc2cccnc2OCC(F)(F)F)c(C#N)c1C`, for which the cytotoxicity at 10 µM was -7.77%. In the case of `Cc1nnc2n1CCN(Cc1csc(COc3ccccc3)n1)C2`, the cytotoxicity at 10 µM is -14.3%. On to `CCc1noc(C(C)N2CCN(CCN3CCCC3=O)CC2)n1` (stereo not given), for which the cytotoxicity at 10 µM was -9.37%. In the case of `CCOc1ccc(Cl)c(C(=O)NCCC(=O)Nc2ccncc2)n1`, the cytotoxicity at 10 µM was -13.9%.

As for `Cc1cccc(NC2CCN(C(=O)Nc3ccc(F)cc3C)CC2)n1`, the cytotoxicity at 10 µM was -11.7%. Turning to `Cc1ccc(F)c(NC(=O)NCCCn2nc3ccccn3c2=O)c1`, the cytotoxicity at 10 µM was -13.3%. `Cn1nc2c(cc1=O)CN(Cc1coc(-c3ccc(F)cc3)n1)CC2`: the cytotoxicity at 10 µM was -11.5%. With `Cc1nccn1C1CCCN(C(=O)c2cccc(OCC(N)=O)c2)C1` (stereo not given), the cytotoxicity at 10 µM was -13%. For the compound `CN(C)c1cc(CNC(=O)Nc2nccs2)ccn1`, the cytotoxicity at 10 µM stood at 2.3%. In the case of `Cc1nccc(CNc2cc(N3CCCC3CO)ncn2)n1` (stereo not given), the cytotoxicity at 10 µM was -14%.

For the compound `CCN1CCC(NC(=O)CN2CCc3c(ncn3C3CC3)C2)CC1`, the cytotoxicity at 10 µM is -4.8%. As for `CNC(=O)c1ccc(C(=O)N2CCC(Nc3cccnn3)CC2)cn1`, the cytotoxicity at 10 µM is -19.4%. With `CC(=O)Nc1nc(C(=O)N2CCCCC2Cn2cc(C)cn2)cs1` (stereo not given) the figure was -17.1%.

Consider `CC1CN(C(=O)CN(Cc2ccccc2Cl)C2CCCC2)CCO1` (stereo not given), for which the cytotoxicity at 10 µM is -5.65%. With `CC(=O)N(Cc1noc(C)n1)C1CCN(Cc2cnc(C)s2)C1` (stereo not given), the cytotoxicity at 10 µM is -9.65%. As for `CCc1nnsc1C(=O)N1CCCN(Cc2ccc(F)cc2)CC1`, the cytotoxicity at 10 µM was -3.69%. As to `CS(=O)(=O)NCC1CCCN(C(=O)COc2ccc(F)cc2)C1` (stereo not given), the cytotoxicity at 10 µM was -6.38%. With `CCc1noc(C(C)N2CCN(Cc3ncc(C(C)(C)C)o3)CC2)n1` (stereo not given) the figure was -6.62%; with `CCNc1cc2c(nn1)CCN(C(=O)c1ccc(NC3CC3)nc1)C2`, -12.3%; with `CC(c1ccc(F)c(F)c1)N1CCN(Cc2nccn2C)CC1` (stereo not given), -2.76%. As for `CCn1nc2c(cc1=O)CN(CC(=O)Nc1nc(C)c(C)s1)CC2`, the cytotoxicity at 10 µM is -8.8%. For the compound `CCCn1nc(C)c(-c2cncn2CCN(C)C2CCCC2)c1C`, the cytotoxicity at 10 µM was determined as 4.16%. Turning to `CC(C)CNC(=O)[C@H]1CCS(=O)(=O)[C@@H]2CN(Cc3ccc(F)cc3)C[C@H]12`, the cytotoxicity at 10 µM is 1.26%.

As for `O=C(NC1CC1)N1CCOCC2(CCN(Cc3cccs3)C2)C1` (stereo not given), the cytotoxicity at 10 µM was -2.6%. In the case of `CN(C)C(=O)[C@H]1C[C@@H]2CCN(C3CCOCC3)C[C@@H]2O1`, the cytotoxicity at 10 µM was -3.01%. With `Cc1ccc(N2CCC3(CCN(C(=O)c4ccoc4)CC3)CC2)nn1`, the cytotoxicity at 10 µM was -0.355%.
